# ChEMBL document CHEMBL4819122, “Novel 4-(piperazin-1-yl)quinolin-2(1H)-one bearing thiazoles with antiproliferative activity through VEGFR-2-TK inhibition” (Bioorg Med Chem, 2021)
# Active and inactive are the calls of the source. No cut-off for these calls is given here.
# Legend:
# [1] = system: HOP-92; test: Cytotoxicity against human HOP-92 assessed as growth inhibition at 10 uM by NCI protocol relative to control; type: functional; conditions: read-out: GI
# Method in brief: (§1)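 Run by NCI as a single-dose screen at 10 μM across the sixty-cell-line panel, which covers nine human tumour tissue types. The read-out is percent growth inhibition of treated cells relative to untreated cells.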
# [2] = system: MDA-MB-435; test: Cytotoxicity against human MDA-MB-435 assessed as growth inhibition at 10 uM by NCI protocol relative to control; type: functional, cell-based; method in brief: as §1
# [3] = system: T47D; test: Cytotoxicity against human T47D cells assessed as reduction in cell viability after 3 hrs by MTT assay
# [4] = system: CCRF-CEM; test: Cytotoxicity against human CCRF-CEM assessed as growth inhibition at 10 uM by NCI protocol relative to control; type: functional; conditions: read-out: GI; method in brief: as §1
# [5] = system: HL-60; test: Cytotoxicity against human HL60 assessed as growth inhibition at 10 uM by NCI protocol relative to control; type: functional; conditions: read-out: GI; method in brief: as §1
# [6] = system: K562; test: Cytotoxicity against human K-562 assessed as growth inhibition at 10 uM by NCI protocol relative to control; type: functional; conditions: read-out: GI; method in brief: as §1
# [7] = system: MOLT-4; test: Cytotoxicity against human MOLT-4 assessed as growth inhibition at 10 uM by NCI protocol relative to control; type: functional; conditions: read-out: GI; method in brief: as §1
# [8] = system: RPMI-8226; test: Cytotoxicity against human RPMI-8226 assessed as growth inhibition at 10 uM by NCI protocol relative to control; type: functional; method in brief: as §1
# [9] = system: A549; test: Cytotoxicity against human A549 assessed as growth inhibition at 10 uM by NCI protocol relative to control; type: functional; conditions: read-out: GI; method in brief: as §1
# [10] = system: EKVX; test: Cytotoxicity against human EKVX assessed as growth inhibition at 10 uM by NCI protocol relative to control; type: functional; conditions: read-out: GI; method in brief: as §1
# [11] = system: NCI-H226; test: Cytotoxicity against human NCI-H226 assessed as growth inhibition at 10 uM by NCI protocol relative to control; type: functional; conditions: read-out: GI; method in brief: as §1
# [12] = system: NCI-H23; test: Cytotoxicity against human NCI-H23 assessed as growth inhibition at 10 uM by NCI protocol relative to control; type: functional; conditions: read-out: GI; method in brief: as §1
# [13] = system: NCI-H460; test: Cytotoxicity against human NCI-H460 assessed as growth inhibition at 10 uM by NCI protocol relative to control; type: functional; conditions: read-out: GI; method in brief: as §1
# [14] = system: NCI-H522; test: Cytotoxicity against human NCI-H522 assessed as growth inhibition at 10 uM by NCI protocol relative to control; type: functional; conditions: read-out: GI; method in brief: as §1
# [15] = system: HCT-116; test: Cytotoxicity against human HCT-116 assessed as growth inhibition at 10 uM by NCI protocol relative to control; type: functional; conditions: read-out: GI; method in brief: as §1
# [16] = system: HCT-15; test: Cytotoxicity against human HCT-15 assessed as growth inhibition at 10 uM by NCI protocol relative to control; type: functional; conditions: read-out: GI; method in brief: as §1
# [17] = system: SF-268; test: Cytotoxicity against human SF-268 assessed as growth inhibition at 10 uM by NCI protocol relative to control; type: functional; conditions: read-out: GI; method in brief: as §1
# [18] = system: SF-295; test: Cytotoxicity against human SF-295 assessed as growth inhibition at 10 uM by NCI protocol relative to control; type: functional; conditions: read-out: GI; method in brief: as §1
# [19] = system: SNB-19; test: Cytotoxicity against human SNB-19 assessed as growth inhibition at 10 uM by NCI protocol relative to control; type: functional; conditions: read-out: GI
# Method in brief: (§2)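 Run by the NCI under its standard protocol: one dose of 10 μM against a sixty-line panel from nine human tumour tissues. Result given as percent growth inhibition of treated cells relative to untreated cells.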
# [20] = system: LOX IMVI; test: Cytotoxicity against human LOX IMVI assessed as growth inhibition at 10 uM by NCI protocol relative to control; type: functional; conditions: read-out: GI; method in brief: as §1
# [21] = system: SK-MEL-5; test: Cytotoxicity against human SK-MEL-5 assessed as growth inhibition at 10 uM by NCI protocol relative to control; type: functional; conditions: read-out: GI; method in brief: as §1
# [22] = system: UACC-62; test: Cytotoxicity against human UACC-62 assessed as growth inhibition at 10 uM by NCI protocol relative to control; type: functional; conditions: read-out: GI; method in brief: as §2
# [23] = system: IGROV-1; test: Cytotoxicity against human IGROVI assessed as growth inhibition at 10 uM by NCI protocol relative to control; type: functional; conditions: read-out: GI; method in brief: as §1
# [24] = system: A498; test: Cytotoxicity against human A498 assessed as growth inhibition at 10 uM by NCI protocol relative to control; type: functional; conditions: read-out: GI; method in brief: as §1
# [25] = system: ACHN; test: Cytotoxicity against human ACHN assessed as growth inhibition at 10 uM by NCI protocol relative to control; type: functional; conditions: read-out: GI; method in brief: as §1
# [26] = system: RXF 393; test: Cytotoxicity against human RXF 393 assessed as growth inhibition at 10 uM by NCI protocol relative to control; type: functional; conditions: read-out: GI; method in brief: as §1
# [27] = system: SN12C; test: Cytotoxicity against human SN12C assessed as growth inhibition at 10 uM by NCI protocol relative to control; type: functional; conditions: read-out: GI; method in brief: as §2
# [28] = system: UO-31; test: Cytotoxicity against human UO31 assessed as growth inhibition at 10 uM by NCI protocol relative to control; type: functional; conditions: read-out: GI; method in brief: as §2
# [29] = system: PC-3; test: Cytotoxicity against human PC3 assessed as growth inhibition at 10 uM by NCI protocol relative to control; type: functional; conditions: read-out: GI; method in brief: as §1
# [30] = system: MCF7; test: Cytotoxicity against human MCF7 assessed as growth inhibition at 10 uM by NCI protocol relative to control; type: functional; conditions: read-out: GI; method in brief: as §1
# [31] = system: MDA-MB-231; test: Cytotoxicity against human MDA-MB-231 assessed as growth inhibition at 10 uM by NCI protocol relative to control; type: functional; conditions: read-out: GI; method in brief: as §1
# [32] = system: BT-549; test: Cytotoxicity against human BT-549 assessed as growth inhibition at 10 uM by NCI protocol relative to control; type: functional; conditions: read-out: GI; method in brief: as §1
# [33] = system: T47D; test: Cytotoxicity against human T-47D assessed as growth inhibition at 10 uM by NCI protocol relative to control; type: functional; conditions: read-out: GI; method in brief: as §2
# [34] = system: MDA-MB-468; test: Cytotoxicity against human MDA-MB-468 assessed as growth inhibition at 10 uM by NCI protocol relative to control; type: functional; conditions: read-out: GI; method in brief: as §1
compound,measurement,setting,value
O=c1cc(N2CCNCC2)c2ccccc2n1-c1ccccc1,inhibition of growth at 10 µM,[1],17%
same,growth inhibition (GI),[2],inactive
same,IC50,[3],92.1 µM
Cc1ccc(-c2csc(NC(=O)CN3CCN(c4cc(=O)n(-c5ccccc5)c5ccccc45)CC3)n2)cc1,inhibition of growth at 10 µM,[4],14.8%
same,inhibition of growth at 10 µM,[5],19.9%
same,inhibition of growth at 10 µM,[6],49.3%
same,inhibition of growth at 10 µM,[7],32.2%
same,growth inhibition (GI),[8],inactive
same,inhibition of growth at 10 µM,[9],12%
same,inhibition of growth at 10 µM,[10],26.5%
same,inhibition of growth at 10 µM,[1],13.8%
same,inhibition of growth at 10 µM,[11],17.3%
same,inhibition of growth at 10 µM,[12],29.7%
same,inhibition of growth at 10 µM,[13],11.1%
same,inhibition of growth at 10 µM,[14],22.9%
same,inhibition of growth at 10 µM,[15],20.2%
same,inhibition of growth at 10 µM,[16],26%
same,inhibition of growth at 10 µM,[17],13.4%
same,inhibition of growth at 10 µM,[18],14.4%
same,inhibition of growth at 10 µM,[19],21.8%
same,inhibition of growth at 10 µM,[20],12.2%
same,growth inhibition (GI),[2],inactive
same,inhibition of growth at 10 µM,[21],13.5%
same,inhibition of growth at 10 µM,[22],20.1%
same,inhibition of growth at 10 µM,[23],20.2%
same,inhibition of growth at 10 µM,[24],18.6%
same,inhibition of growth at 10 µM,[25],15.1%
same,inhibition of growth at 10 µM,[26],13.2%
same,inhibition of growth at 10 µM,[27],13.1%
same,inhibition of growth at 10 µM,[28],27%
same,inhibition of growth at 10 µM,[29],23.1%
same,inhibition of growth at 10 µM,[30],13.5%
same,inhibition of growth at 10 µM,[31],17.4%
same,inhibition of growth at 10 µM,[32],14.4%
same,inhibition of growth at 10 µM,[33],40.9%
same,inhibition of growth at 10 µM,[34],30.2%
same,IC50,[3],16.5 µM
